The subject of data set [1] is Trypanosoma brucei rhodesiense. The experiment in a line: Antitrypanosomal activity against Trypanosoma brucei rhodesiense STIB900 bloodstream forms isolated from patient after 70 hrs by microplate alamar blue assay. The note with it: STIB900, 70 h. Type of data set: functional. In short, it runs like this:
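MEM with 25 mM HEPES, 1 g/L extra glucose, non-essential amino acids, 0.2 mM 2-mercaptoethanol, 1 mM Na-pyruvate, 15% heat-inactivated horse serum; 4×10^3 bloodstream forms per well. Eleven 3-fold dilutions, 100 to 0.002 µg/mL; 70 h, 37°C, 5% CO2. Resazurin added, further 2-4 h; fluorescence ex 536/em 588 nm. IC50 by linear regression from sigmoidal dose-inhibition curves.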

A short description of data set [2]: Selectivity index, ratio of IC50 for rat L6 cells to IC50 for Trypanosoma brucei rhodesiense STIB900 bloodstream forms. The note with it: read-out: Ratio IC50. It counts as toxicity, cell-based. Put shortly:
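Ratio of L-6 cytotoxicity IC50 to T. b. rhodesiense STIB900 IC50. L-6: 4000 cells in RPMI 1640 with L-glutamine and 10% FBS, 70 h, then Alamar Blue 2 h. Trypanosomes: 4×10^3 bloodstream forms in supplemented MEM with 15% horse serum, 37°C, 5% CO2, 70 h, then Alamar Blue 2-4 h. Both read by fluorescence (ex 536/em 588 nm) over eleven 3-fold dilutions, 100 to 0.002 µg/mL.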

The test system of data set [3] is Plasmodium falciparum. The data set can be described thus: Antiplasmodial activity against chloroquine-sensitive Plasmodium falciparum NF54 infected in human RBC assessed as reduction in [3H]hypoxanthine incorporation preincubated for 48 hrs followed by [3H]hypoxanthine addition measured after 24 hrs by liquid scintillation counting method. It counts as functional. Put shortly:
(§1)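 Erythrocytic P. falciparum in RPMI 1640 without hypoxanthine with HEPES, NaHCO3, neomycin, Albumax (5 g/L) and washed human A+ red cells at 2.5% haematocrit, 0.3% parasitaemia. Compounds from DMSO stocks (10 mg/mL) tested as eleven 3-fold dilutions, 100 to 0.002 µg/mL. Incubation at 37°C under 4% CO2/3% O2/93% N2; 3H-hypoxanthine (0.5 µCi) added at 48 h, 24 h more, scintillation counting; IC50 by linear regression from sigmoidal curves.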

Data set [4] is described as follows: Selectivity index, ratio of IC50 for rat L6 cells to IC50 for chloroquine-sensitive Plasmodium falciparum NF54 infected in human RBC. It counts as toxicity, cell-based. To be noted: read-out: Ratio IC50. In short, it runs like this: (§2)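 Ratio of the IC50 in rat L-6 myoblasts to the P. falciparum IC50. L-6: 4000 cells per well, RPMI 1640 with L-glutamine and 10% FBS, 70 h, Alamar Blue 2 h, fluorescence ex 536/em 588 nm. Both use eleven 3-fold dilutions, 100 to 0.002 µg/mL.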

Data set [5] has as its system Plasmodium falciparum. The experiment in a line: Antiplasmodial activity against chloroquine/pyrimethamine-resistant Plasmodium falciparum K1 infected in human RBC assessed as reduction in [3H]hypoxanthine incorporation preincubated for 48 hrs followed by [3H]hypoxanthine addition measured after 24 hrs by liquid scintillation counting method. Type of data set: functional. In short, it runs like this: as §1

Data set [6] in a line: Selectivity index, ratio of IC50 for rat L6 cells to IC50 for chloroquine/pyrimethamine-resistant Plasmodium falciparum K1 infected in human RBC. Type of data set: toxicity, cell-based. To be noted: read-out: Ratio IC50. Put shortly: as §2
Data set [7] can be described thus: Cytotoxicity against rat L6 cells assessed as growth inhibition after 70 hrs by alamar blue assay. Type of data set: toxicity. In short, it runs like this:
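4000 L-6 cells per well in RPMI 1640 with 1% L-glutamine (200 mM) and 10% FBS. Eleven 3-fold dilutions spanning 100 to 0.002 µg/mL; 70 h incubation, controls checked microscopically. Alamar Blue added for 2 h more; fluorescence ex 536/em 588 nm. IC50 by linear regression from sigmoidal dose-inhibition curves.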

A short description of data set [8]: Resistance index, ratio of IC50 for chloroquine/pyrimethamine-resistant Plasmodium falciparum K1 infected in human RBC to IC50 for chloroquine-sensitive Plasmodium falciparum NF54 infected in human RBC. Type of data set: functional. Put shortly:
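Resistance index is the ratio of the IC50 against K1 to the IC50 against NF54. Both IC50s come from the 3H-hypoxanthine incorporation assay run in parallel on the two strains.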

On to `CN1CCN(CCCNc2ccnc3cc(Cl)ccc23)CC1`, for which the IC50 is 1140 nM in data set [1], 3.1 nM with Plasmodium falciparum [3] and 31 nM in the data set on Plasmodium falciparum [5]. Also, the selectivity ratio was found to be 15.9 in data set [2], 5860 in data set [4] and 586 in data set [6]. The IC50 at 70 h in data set [7] was determined as 18200 nM. In addition, the Ratio IC50 in data set [8] amounted to 10.

As to `O=C(CN1CCCCCC1)NCCNc1ccnc2cc(Cl)ccc12`, the IC50 in data set [1] worked out at 280 nM; in the data set with Plasmodium falciparum [3], 11 nM; with Plasmodium falciparum [5], 55 nM. Moreover, the values for the selectivity ratio in data set [2], in data set [4] and in data set [6] were 50.8, 1290 and 258, respectively. In data set [7], the IC50 at 70 h was 14200 nM. Also, the Ratio IC50 in data set [8] turned out to be 5.

Consider `Clc1ccc2c(NCCNCCN3CCCCCC3)ccnc2c1`, for which the IC50 in data set [1] was 1280 nM; with Plasmodium falciparum [3], 11 nM; with Plasmodium falciparum [5], 66 nM. Besides, the selectivity ratio in data set [2] was 59.5; in data set [4] it was 6920; in data set [6], 1150. Further, the IC50 at 70 h in data set [7] is 76100 nM. The Ratio IC50 in data set [8] was 6.

With `CCN(CC)CCCC(C)Nc1ccnc2cc(Cl)ccc12` (centres undefined) [CHLOROQUINE], in data set [7], the IC50 at 70 h amounted to 90900 nM.

On to `Clc1ccc2c(N3CCN(CCN4CCCCCC4)CC3)ccnc2c1`, for which the IC50 in data set [1] was 1610 nM; with Plasmodium falciparum [3], 70 nM; in the data set with Plasmodium falciparum [5], 75 nM. The selectivity ratio amounted to 15.8 in data set [2], 362 in data set [4] and 338 in data set [6]. For the same compound, the IC50 at 70 h in data set [7] amounted to 25400 nM. The Ratio IC50 in data set [8] was determined as 1.07.

On to `COc1cc([C@@H]2c3cc4c(cc3[C@H](O)[C@H]3COC(=O)[C@H]23)OCO4)cc(OC)c1OC` [PODOFILOX], for which the IC50 at 70 h in data set [7] came out at 12 nM.

In the case of `CCCN(CCC)CCN1CCN(c2ccnc3cc(Cl)ccc23)CC1`, the values for the IC50 (in data set [1]; with Plasmodium falciparum [3]; in the data set with Plasmodium falciparum [5]) were 1070 nM, 110 nM and 88 nM, respectively. In addition, the selectivity ratio in data set [2] was found to be 53.1; in data set [4], 517; in data set [6], 646. In data set [7], the half-inhibitory concentration (IC50) at 70 h is 56800 nM. The Ratio IC50 in data set [8] came to 0.8.

`CN1CCN(CC(=O)NCCNc2ccnc3cc(Cl)ccc23)CC1`: the IC50 worked out at 18300 nM in data set [1], 36 nM in the data set with Plasmodium falciparum [3] and 2870 nM in the data set on Plasmodium falciparum [5]. The figures for the selectivity ratio in data set [2], in data set [4] and in data set [6] were 2.08, 1060 and 13.3, respectively. Further, in data set [7], the IC50 at 70 h was 38000 nM. Further, in data set [8], the Ratio IC50 was 79.7.

In the case of `CCCN(CCC)CC(=O)NCCNc1ccnc2cc(Cl)ccc12`, the IC50 in data set [1] was 940 nM; in the data set on Plasmodium falciparum [3], 14 nM; in the data set on Plasmodium falciparum [5] it was 30 nM. Besides, the selectivity ratio in data set [2] worked out at 23.4; in data set [4], 1570; in data set [6], 732. The IC50 at 70 h in data set [7] is 22000 nM. Also, in data set [8], the Ratio IC50 was 2.14.

Turning to `Clc1ccc2c(NCCCN3CCCCCC3)ccnc2c1`, the values for the IC50 (in data set [1]; with Plasmodium falciparum [3]; in the data set with Plasmodium falciparum [5]) were 780 nM, 6.3 nM and 38 nM, respectively. The values for the selectivity ratio in data set [2], in data set [4] and in data set [6] were 25.6, 3170 and 525, respectively. Moreover, in data set [7], the IC50 at 70 h stood at 20000 nM. For the same compound, the Ratio IC50 in data set [8] was determined as 6.03.

With `CCCN(CCC)CC(=O)N1CCN(c2ccnc3cc(Cl)ccc23)CC1`, the values for the IC50 (in data set [1]; in the data set with Plasmodium falciparum [3]; with Plasmodium falciparum [5]) were 1460 nM, 230 nM and 310 nM, respectively. Further, the selectivity ratio in data set [2] is 48.3; in data set [4], 306; in data set [6] it was 227. For the same compound, in data set [7], the IC50 at 70 h is 70500 nM. The Ratio IC50 in data set [8] worked out at 1.35.

On to `CN1CCN(CC(=O)N2CCN(c3ccnc4cc(Cl)ccc34)CC2)CC1`, for which the IC50 in data set [1] is 2020 nM; with Plasmodium falciparum [3] it was 140 nM; in the data set with Plasmodium falciparum [5], 280 nM. Moreover, the values for the selectivity ratio in data set [2], in data set [4] and in data set [6] were 39.5, 570 and 285, respectively. Also, in data set [7], the IC50 at 70 h turned out to be 79800 nM. For the same compound, in data set [8], the Ratio IC50 came to 2.

For `O=C(CN1CCCC1)NCCNc1ccnc2cc(Cl)ccc12`, the IC50 in data set [1] was found to be 740 nM; in the data set with Plasmodium falciparum [3], 18 nM; in the data set on Plasmodium falciparum [5], 75 nM. Further, the selectivity ratio in data set [2] turned out to be 62.7; in data set [4], 2580; in data set [6] it was 618. The IC50 at 70 h in data set [7] was found to be 46400 nM. For the same compound, the Ratio IC50 in data set [8] came to 4.17.

`CN1CCN(CCNc2ccnc3cc(Cl)ccc23)CC1`: the values for the IC50 (in data set [1]; in the data set on Plasmodium falciparum [3]; in the data set with Plasmodium falciparum [5]) were 690 nM, 6.6 nM and 36 nM, respectively. Moreover, the selectivity ratio in data set [2] was 24.2; in data set [4] it was 2540; in data set [6], 465. Also, the IC50 at 70 h in data set [7] was found to be 16700 nM. The Ratio IC50 in data set [8] was 5.45.

`O=C(CN1CCCCC1)NCCNc1ccnc2cc(Cl)ccc12`: the IC50 in data set [1] is 1280 nM; in the data set with Plasmodium falciparum [3], 11 nM; in the data set on Plasmodium falciparum [5], 92 nM. Also, the selectivity ratio in data set [2] was determined as 18.5; in data set [4] it was 2160; in data set [6], 258. Moreover, the IC50 at 70 h in data set [7] is 23700 nM. Besides, the Ratio IC50 in data set [8] was determined as 8.36.

`CCCN(CCC)CCNc1ccnc2cc(Cl)ccc12`: the IC50 in data set [1] came to 140 nM; in the data set with Plasmodium falciparum [3] it was 3.3 nM; with Plasmodium falciparum [5], 9.8 nM. Also, the selectivity ratio is 107 in data set [2], 4530 in data set [4] and 1520 in data set [6]. For the same compound, the IC50 at 70 h in data set [7] was 14900 nM. Besides, the Ratio IC50 in data set [8] was 2.97.

Take `Clc1ccc2c(NCCN3CCCCCC3)ccnc2c1`: the IC50 in data set [1] was found to be 590 nM; in the data set with Plasmodium falciparum [3] it was 3.3 nM; in the data set with Plasmodium falciparum [5] it was 16 nM. The values for the selectivity ratio in data set [2], in data set [4] and in data set [6] were 22.4, 4010 and 827, respectively. For the same compound, in data set [7], the IC50 at 70 h is 13200 nM. Moreover, in data set [8], the Ratio IC50 was 4.85.

As to `Nc1nc(N)nc(Nc2ccc([As]3SCC(CO)S3)cc2)n1` (centres undefined) [MELARSOPROL], the selectivity ratio in data set [2] amounted to 778. Further, the IC50 at 70 h in data set [7] is 7780 nM.
